According to ChEMBL document CHEMBL3774359, “Synthesis of benzofuran derivatives as selective inhibitors of tissue-nonspecific alkaline phosphatase: effects on cell toxicity and osteoblast-induced mineralization” (Bioorg Med Chem Lett, 2016):
Calls of active or inactive are those of the source. No cut-off for these calls is given here.

Experiments:
[1] = Inhibition of porcine kidney TNAP using para-nitrophenylphosphate as substrate preincubated for 10 mins at pH 7.8 followed by substrate addition
[2] = Inhibition of porcine kidney TNAP using para-nitrophenylphosphate as substrate preincubated for 10 mins at pH 10.4 followed by substrate addition
[3] = molecular target: T1, Alkaline phosphatase, placental type (Homo sapiens, UniProt P05187); assay: Inhibition of human placental alkaline phosphatase using para-nitrophenylphosphate as substrate preincubated for 10 mins at pH 7.8 followed by substrate addition
T1 sequence (P05187 whole entry): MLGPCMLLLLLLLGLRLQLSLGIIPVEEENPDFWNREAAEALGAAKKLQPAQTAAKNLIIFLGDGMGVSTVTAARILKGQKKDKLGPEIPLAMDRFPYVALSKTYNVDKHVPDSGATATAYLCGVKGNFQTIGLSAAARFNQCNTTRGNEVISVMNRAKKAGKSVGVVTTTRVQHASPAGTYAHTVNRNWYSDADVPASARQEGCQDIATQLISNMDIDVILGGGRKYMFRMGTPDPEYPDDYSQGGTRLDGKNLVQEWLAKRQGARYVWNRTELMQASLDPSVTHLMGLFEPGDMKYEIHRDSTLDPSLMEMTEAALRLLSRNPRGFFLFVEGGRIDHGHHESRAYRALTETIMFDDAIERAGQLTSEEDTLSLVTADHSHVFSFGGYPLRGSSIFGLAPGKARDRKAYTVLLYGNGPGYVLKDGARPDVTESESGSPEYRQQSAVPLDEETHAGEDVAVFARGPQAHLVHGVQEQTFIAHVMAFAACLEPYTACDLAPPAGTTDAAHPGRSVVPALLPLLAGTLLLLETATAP

[4] = molecular target: T1, Alkaline phosphatase, placental type; assay: Inhibition of human placental alkaline phosphatase using para-nitrophenylphosphate as substrate preincubated for 10 mins at pH 10.4 followed by substrate addition
[5] = molecular target: T2, Intestinal-type alkaline phosphatase (Bos taurus, UniProt P19111); assay: Inhibition of bovine intestinal alkaline phosphatase using para-nitrophenylphosphate as substrate preincubated for 10 mins at pH 10.4 followed by substrate addition
T2 sequence (P19111 whole entry): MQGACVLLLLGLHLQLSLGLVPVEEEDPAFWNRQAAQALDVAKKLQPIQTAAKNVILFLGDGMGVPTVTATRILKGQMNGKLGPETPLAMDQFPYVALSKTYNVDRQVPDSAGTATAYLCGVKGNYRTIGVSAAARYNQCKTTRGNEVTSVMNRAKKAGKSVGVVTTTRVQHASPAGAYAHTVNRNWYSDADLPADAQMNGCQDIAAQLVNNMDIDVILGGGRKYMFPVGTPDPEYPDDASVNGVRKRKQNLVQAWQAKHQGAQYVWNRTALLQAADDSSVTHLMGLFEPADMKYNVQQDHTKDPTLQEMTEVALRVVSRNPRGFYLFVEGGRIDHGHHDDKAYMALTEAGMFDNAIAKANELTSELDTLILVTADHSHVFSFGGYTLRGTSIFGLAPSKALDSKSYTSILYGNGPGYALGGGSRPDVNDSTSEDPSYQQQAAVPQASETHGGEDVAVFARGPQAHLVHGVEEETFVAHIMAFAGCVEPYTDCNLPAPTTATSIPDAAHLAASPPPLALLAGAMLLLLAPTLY

[6] = Inhibition of porcine kidney TNAP using para-nitrophenylphosphate as substrate preincubated for 10 mins at pH 7.8 followed by substrate addition; parameters: species or system Sus scrofa
[7] = molecular target: T2, Intestinal-type alkaline phosphatase; assay: Inhibition of bovine intestinal alkaline phosphatase using para-nitrophenylphosphate as substrate preincubated for 10 mins at pH 7.8 followed by substrate addition
[8] = molecular target: T3, Alkaline phosphatase, tissue-nonspecific isozyme (Mus musculus) (UniProt P09242); details: C57BL/6J, 10 to 40 uM
T3 sequence (whole entry): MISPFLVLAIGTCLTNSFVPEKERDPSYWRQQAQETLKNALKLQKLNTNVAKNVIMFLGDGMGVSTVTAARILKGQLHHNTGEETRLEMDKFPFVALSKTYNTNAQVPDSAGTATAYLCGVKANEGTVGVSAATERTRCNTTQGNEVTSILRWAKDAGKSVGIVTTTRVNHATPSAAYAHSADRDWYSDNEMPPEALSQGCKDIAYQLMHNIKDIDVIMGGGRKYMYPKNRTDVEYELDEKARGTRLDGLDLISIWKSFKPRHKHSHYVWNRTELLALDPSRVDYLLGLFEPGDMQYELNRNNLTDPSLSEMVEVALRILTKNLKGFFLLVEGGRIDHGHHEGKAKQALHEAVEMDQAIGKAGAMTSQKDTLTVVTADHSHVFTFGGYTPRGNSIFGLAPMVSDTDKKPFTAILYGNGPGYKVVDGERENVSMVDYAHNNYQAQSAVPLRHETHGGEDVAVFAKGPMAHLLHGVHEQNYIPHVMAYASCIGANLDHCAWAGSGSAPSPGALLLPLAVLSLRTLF

[9] = Cytotoxicity against mouse primary osteoblasts assessed as reduction in cell viability at 10 to 40 uM after 3 days by MTT assay; type: cell-based; details: osteoblast, 72 h
Outline: (§1)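 Cells (human osteoblast-like Saos-2 and MG63, mouse vascular smooth muscle line MOVAS-1, mouse primary osteoblasts) were incubated with or without inhibitor for 3 days. Viability was read by MTT assay.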

[10] = molecular target: T4, Alkaline phosphatase, tissue-nonspecific isozyme (Homo sapiens) (UniProt P05186); assay: Inhibition of TNAP in human Saos2 cells assessed as reduction of ascorbic acid and beta-glycerophosphate-induced mineralization at 20 to 40 uM after 6 days by alizarin red-s staining based assay; type: cell-based; details: SAOS-2
T4 sequence (whole entry): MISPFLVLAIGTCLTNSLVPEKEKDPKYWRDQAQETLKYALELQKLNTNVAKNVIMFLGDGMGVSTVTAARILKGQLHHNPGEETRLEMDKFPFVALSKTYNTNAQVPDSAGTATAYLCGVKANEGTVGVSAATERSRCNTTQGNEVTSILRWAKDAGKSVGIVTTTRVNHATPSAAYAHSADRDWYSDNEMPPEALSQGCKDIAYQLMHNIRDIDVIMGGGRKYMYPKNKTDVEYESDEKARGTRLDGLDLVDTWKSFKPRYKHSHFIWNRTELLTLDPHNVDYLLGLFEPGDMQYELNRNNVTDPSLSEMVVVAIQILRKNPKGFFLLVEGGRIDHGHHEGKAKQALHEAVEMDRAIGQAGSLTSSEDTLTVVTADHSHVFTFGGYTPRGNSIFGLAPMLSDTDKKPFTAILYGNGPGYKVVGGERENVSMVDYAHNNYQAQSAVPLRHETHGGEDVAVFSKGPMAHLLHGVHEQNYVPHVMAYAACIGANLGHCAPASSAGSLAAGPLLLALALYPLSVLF
Outline: (§2)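 Saos-2 cells and mouse primary osteoblasts received ascorbic acid plus β-glycerophosphate to stimulate differentiation and mineralization, with or without inhibitor. Mineral was quantified by Alizarin Red-S staining and expressed as percent of a control containing DMSO 0.1% (mL:mL) without inhibitor. Experiments were repeated in triplicate for each inhibitor (n = 9).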

[11] = Cytotoxicity against human Saos2 cells assessed as reduction in cell viability at 10 to 40 uM after 3 days by MTT assay; type: cell-based; details: saos-2, 72 h
Outline: as §1

[12] = Cytotoxicity against mouse MOVAS1 cells assessed as reduction in cell viability at 10 to 40 uM after 3 days by MTT assay; type: cell-based; details: movas1, 72 h
Outline: as §1

[13] = Cytotoxicity against human MG63 cells assessed as reduction in cell viability at 10 to 40 uM after 3 days by MTT assay; type: cell-based; details: mg-63, 72 h
Outline: as §1

Sus scrofa = organism: Sus scrofa; assay: Uncompetitive inhibition of porcine kidney TNAP using para-nitrophenylphosphate as substrate preincubated for 10 mins at pH 7.8 to 10.4 followed by substrate addition
[14] = molecular target: T3, Alkaline phosphatase, tissue-nonspecific isozyme (Mus musculus); assay: Inhibition of TNAP in C57BL/6J mouse primary osteoblasts assessed as reduction of ascorbic acid and beta-glycerophosphate-induced mineralization at 10 uM after 6 days by alizarin red-s staining based assay relative to control
Outline: as §2

Compound	IC50 [1]	IC50 [2]	IC50 [3]	IC50 [4]	IC50 [5]	Ki [6]	IC50 [7]	inhibition [8]	Activity [9]	inhibition [10]	Activity [11]	Activity [12]	Activity [13]	inhibition (Sus scrofa)	inhibition [14]
c1ccc([C@H]2CN3CCSC3=N2)cc1 [LEVAMISOLE]	256 µM	41 µM	> 400 µM	> 400 µM	> 400 µM	47 µM	> 400 µM	inactive							
C1=CN2CC(c3cc4ccccc4o3)N=C2S1 (centres undefined)	124 µM	28 µM	> 400 µM	> 400 µM	> 400 µM	32 µM	> 400 µM		Non-toxic	Active	Non-toxic	Non-toxic	Non-toxic	Active	20%
N=c1sccn1CC(=O)c1cc2ccccc2o1	> 400 µM	> 400 µM	> 400 µM	> 400 µM	> 400 µM		> 400 µM								
N=c1sccn1CC(O)c1cc2ccccc2o1 (centres undefined)	> 400 µM	> 400 µM	> 400 µM	> 400 µM	> 400 µM		> 400 µM								
